M5 ag = CHRM5 agonism in calcium assay | P08912 | CHO-K1 hM5 cells, Fluo-8 calcium fluorescence; 0% DMSO wells, 100% maximal acetylcholine response | activation, % at 3 µM | hit rate 0.19% among 360,000 | AID 624037;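 active = activation above the run's mean over test compounds plus 3 SD, cut at about 23% in these data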;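 also: signal is peak over basal fluorescence ratio across the kinetic read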
CHRM4 agonist = CHRM4 agonism in calcium assay; CHO-K1 hM4/Gqi5, Fluo-8 calcium fluorescence; vehicle 0%, full acetylcholine response 100%; activation, % at 3 µM; hit rate 0.14% among 360,000;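 active = activation above the run mean over all test wells plus 3 SD, cut at about 32% in these data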;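 also: peak over basal fluorescence ratio per well then scaled between controls; 0% = DMSO wells and 100% = acetylcholine at EC100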
Target sequence (P08173 whole entry, looked up): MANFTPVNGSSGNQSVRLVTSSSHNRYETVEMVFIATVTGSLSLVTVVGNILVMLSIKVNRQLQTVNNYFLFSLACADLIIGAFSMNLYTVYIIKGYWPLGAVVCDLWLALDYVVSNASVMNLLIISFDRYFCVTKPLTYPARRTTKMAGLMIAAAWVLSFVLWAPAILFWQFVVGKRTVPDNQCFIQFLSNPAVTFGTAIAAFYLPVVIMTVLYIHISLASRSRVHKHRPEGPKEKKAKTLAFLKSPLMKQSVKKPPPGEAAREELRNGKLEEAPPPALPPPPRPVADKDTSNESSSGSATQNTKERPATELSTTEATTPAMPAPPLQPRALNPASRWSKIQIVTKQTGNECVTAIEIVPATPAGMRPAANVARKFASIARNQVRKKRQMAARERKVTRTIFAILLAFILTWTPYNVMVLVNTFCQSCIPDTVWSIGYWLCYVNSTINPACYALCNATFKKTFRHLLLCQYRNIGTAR
CHRM5 antagonist = blocks acetylcholine activation of human M5 receptor; inhibition, % at 3 µM; hit rate 0.59% among 360,000; CHO-hM5 cells, Fluo-8 calcium fluorescence, ACh EC80; P08912;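 active = inhibition above a per-plate cutoff, the mean of that plate's test compounds plus 3 SD, cut at about 27% in these data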;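 also: 0% = acetylcholine EC80 with DMSO and 100% = DMSO without agonist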
CHRM4 PAM = CHRM4 positive allosteric modulation; P08173; CHO-K1 hM4/Gqi5, Fluo-8 calcium fluorescence, ACh EC20; 0% = ACh EC20, 100% = maximal ACh; activation, % at 3 µM; hit rate 0.4% among 360,000; AID 624126;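 active = activation above its plate's cutoff, the mean activation of sample wells plus 3 SD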
M4 antag = CHRM4 antagonism in calcium assay; inhibition, % at 3 µM; CHO-hM4 cells, ACh EC80, Fluo-8 calcium fluorescence; P08173; hit rate 0.73% among 360,000;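 active = inhibition above its plate's cutoff, the mean inhibition of sample wells plus 3 SD, cut at about 27% in these data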;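 also: 0% = acetylcholine EC80 with DMSO and 100% = DMSO without agonist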
M5 PAM = CHRM5 positive allosteric modulation. P08912. CHO-K1 hM5, Fluo-8 calcium, ACh EC20 PAM; 0% = ACh EC20, 100% = ACh EC100. hit rate 0.3% among 360,000. AID 624038. activation, % at 3 µM;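 active = activation above the run cutoff, the mean activation of all test compounds plus 3 SD, cut at about 18% in these data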
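System – CHO-K1 hM5 cells · Compound – 3 µM, single dose · Incubation – compound preincubation 140 s before EC20 acetylcholine addition · Technique – Fluo-8 calcium fluorescence · Measure – Max/basal fluorescence ratio as % of EC20–EC100 ACh window · Benchmarks – low control EC20 acetylcholine (0%), high control EC100 acetylcholine (100%) · Replication – singlicate, one well per test compound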
Starred values were filed as active, the others as inactive. Shown are actives, neighbours in structure and some others; about 1.8% of the full set was active somewhere.

CCCC(=O)N1CCN(c2ccc(NC(=O)c3cc4ccccc4o3)cc2Cl)CC1 was read as M5 ag 3, CHRM4 agonist 19, CHRM5 antagonist 21, CHRM4 PAM -21, M4 antag 38* and M5 PAM -20.
Screening Cc1ccc(C(=O)N2CCN(c3ccc(NC(=S)NC(=O)Cc4ccccc4)cc3)CC2)cc1 returned M5 ag -1, CHRM4 agonist 4, CHRM5 antagonist 29*, CHRM4 PAM -9, M4 antag 13 and M5 PAM -19.
Screening O=C(NCc1ccccc1)C(c1ccco1)N(C(=O)c1csnn1)c1ccccc1 (stereo unspecified) returned M5 ag -1, CHRM4 agonist -1, CHRM5 antagonist 3, CHRM4 PAM 7, M4 antag -2 and M5 PAM -3.
Screening Nc1cccc2cc(-c3ccccc3)oc12 returned M5 ag 4, CHRM4 agonist 1, CHRM5 antagonist -3, CHRM4 PAM 25*, M4 antag -16 and M5 PAM -3.
COc1cc(C(=O)NCC(c2cccs2)N2CCOCC2)ccc1OCc1ccc(Cl)cc1 (stereo unspecified) was read as M5 ag 8, CHRM4 agonist 11, CHRM5 antagonist 10, CHRM4 PAM -8, M4 antag -8 and M5 PAM -6.
CCCCNC(=O)CC(C(=O)N1CCc2ccccc21)n1ccnc1 (stereo unspecified) was read as M5 ag 6, CHRM4 agonist 0, CHRM5 antagonist -10, CHRM4 PAM 34*, M4 antag 28* and M5 PAM -2.
`COc1cccc(NC(=O)Nc2ccc3nc(C)c(C)nc3c2)c1` gave M5 ag 0, CHRM4 agonist 9, CHRM5 antagonist -1, CHRM4 PAM 3, M4 antag -2 and M5 PAM 1.
For CCN1C[C@@H]2[C@@H]3C(=O)N(C)C(=O)[C@@H]3[C@](C)(C1=O)N2C(=O)c1ccc(F)cc1 the results were M5 ag 1, CHRM4 agonist 0, CHRM5 antagonist 12, CHRM4 PAM 1, M4 antag 7 and M5 PAM -6.
For COc1ccccc1CNC(=O)c1ccc2nc(C)c(N(C)Cc3ccc(NC(C)=O)cc3)n2c1 the results were M5 ag 0, CHRM4 agonist 7, CHRM5 antagonist 4, CHRM4 PAM -5, M4 antag -3 and M5 PAM 0.
`CCOC(=O)Nc1ccc2c(c1)N(C(=O)OC)c1ccccc1CC2` gave M5 ag -3, CHRM4 agonist 0, CHRM5 antagonist 1, CHRM4 PAM 10, M4 antag -6 and M5 PAM 0.
`CCC1CCCCN1CCNS(=O)(=O)c1ccc2c(c1)oc(=O)n2C` (stereo unspecified) gave M5 ag -1, CHRM4 agonist 0, CHRM5 antagonist 0, CHRM4 PAM -14, M4 antag 29* and M5 PAM -1.
O=S(=O)(Nc1ccc(-c2csc(-c3ccccc3)n2)cc1)c1ccc(F)cc1 was read as M5 ag -1, CHRM4 agonist 0, CHRM5 antagonist 5, CHRM4 PAM 31*, M4 antag 3 and M5 PAM 0.
Screening CCN=C(NCC)SC1CC(=O)N(c2cccc(OC)c2)C1=O (stereo unspecified) returned M5 ag 5, CHRM4 agonist 17, CHRM5 antagonist 25, CHRM4 PAM -14, M4 antag 27* and M5 PAM -20.
`CCC(OC(=O)c1ccco1)C(=O)NCc1ccc2c(c1)OCO2` (stereo unspecified) gave M5 ag -1, CHRM4 agonist 2, CHRM5 antagonist 3, CHRM4 PAM 19*, M4 antag -26 and M5 PAM -2.
Screening CNC(=S)N/N=C/c1c(C)c(C(=O)c2ccc(F)cc2)n2ccccc12 returned M5 ag -2, CHRM4 agonist 3, CHRM5 antagonist 9, CHRM4 PAM -6, M4 antag -8 and M5 PAM -2.
Screening Cc1cc(NC(=O)CSc2nc(-c3ccccc3)c(C#N)c(=O)[nH]2)no1 returned M5 ag -2, CHRM4 agonist -2, CHRM5 antagonist -8, CHRM4 PAM 21*, M4 antag -4 and M5 PAM 9.
`C[C@H](CO)N1C[C@H](C)[C@H](CN(C)S(=O)(=O)c2ccccc2)Oc2ccc(NC(=O)NC3CCCCC3)cc2CC1=O` gave M5 ag -3, CHRM4 agonist 0, CHRM5 antagonist 14, CHRM4 PAM -17, M4 antag 99* and M5 PAM -2.

Screening data (PubChem BioAssay)
